The record followed here is ChEMBL document CHEMBL1151910, “Synthesis and antirhinovirus activity of new 3-benzyl chromene and chroman derivatives” (Bioorg Med Chem, 2009).

Series [1] can be described thus: Cytotoxicity against human HeLa Ohio cells assessed as maximal non-cytotoxic concentration after 3 days by XTT assay. The class given is cell-based. As to conditions: read-out: MNCC. A general note: Tetrazolium dyes change colour on reduction, which living cells bring about; call rule not given here.
Series [2] deals with rhinovirus A1B. Description: Antiviral activity against HRV 1B infected in human HeLa Ohio cells assessed as reduction in viral plaque formation after 3 days by neutral red uptake assay. The format is functional, organism-based, Human rhinovirus 1B. As to conditions: Rhinovirus A, 72 h. The essentials: (§1)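 HeLa (Ohio) monolayers were infected with enough virus for about 100 plaques per well, adsorbed 1 h at 33 °C, then overlaid with plaque medium with or without fourfold drug dilutions. After 3 days at 33 °C, cells were stained with neutral red (0.2 mg/mL in PBS pH 7.4) and plaques counted. IC50 was read from a plot of % plaque reduction vs log dose against mock-treated control.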

The subject of series [3] is rhinovirus A1B. The series can be described thus: Antiviral activity against HRV 1B infected in human HeLa Ohio cells assessed as reduction in viral plaque formation at maximum non-cytotoxic concentration after 3 days by neutral red uptake assay. The class given is functional, Human rhinovirus 1B. The essentials:
(§2)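 Plaque reduction on HeLa (Ohio) monolayers, with dosing starting from the maximum non-cytotoxic concentration. Virus was adsorbed 1 h at 33 °C, then cells got plaque overlay with fourfold drug dilutions, 3 days at 33 °C, and neutral red staining. Values are % plaque reduction at that concentration vs mock-treated control.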

The nature of series [4]: Therapeutic index, ratio of TC50 for human HeLa Ohio cells to IC50 for HRV1B infected in human HeLa Ohio cells. The format is cell-based. The following applies: read-out: TI.
Series [5] in a line: Cytotoxicity against human HeLa Ohio cells after 3 days by XTT assay. The format is cell-based. The following applies: read-out: TC50.
Series [6] has as its system rhinovirus B14. Description: Antiviral activity against HRV 14 infected in human HeLa Ohio cells assessed as reduction in viral plaque formation after 3 days by neutral red uptake assay. The format is functional, organism-based. Put shortly: as §1
Series [7] concerns rhinovirus B14. The series can be described thus: Antiviral activity against HRV 14 infected in human HeLa Ohio cells assessed as reduction in viral plaque formation at maximum non-cytotoxic concentration after 3 days by neutral red uptake assay. The format is functional. The essentials: as §2

As for `c1ccc(CC2COc3ccccc3C2)cc1` (stereo unspecified), the MNTC at 72 h in series [1] was determined as 25 µM.

As to `O[C@H]1c2ccccc2OC[C@@H]1Cc1ccccc1` (relative stereo), the IC50 (in general, the concentration that gives 50% inhibition) in the series on rhinovirus A1B [2] was 3.59 µM; with rhinovirus B14 [6] (hela), “Not Active”. Moreover, in the series with rhinovirus A1B [3], the “inhibition (INH)” value is on record as 50%. Besides, in series [4], the selectivity ratio was over 55.7. Also, in series [1], the MNTC at 72 h amounted to 25 µM. In series [5], the CC50 at 72 h is over 200 µM.

Turning to `C(=C1/COc2ccccc2C1)/c1ccccc1`, the MNTC at 72 h in series [1] was 25 µM.

On to `O[C@H]1c2ccccc2OC[C@H]1Cc1ccccc1` (relative stereo), for which the IC50 with rhinovirus A1B [2] was 3.49 µM; with rhinovirus B14 [6] (Rhinovirus B, HeLa, 72 h), over 25 µM. Further, the “inhibition (INH)” value amounted to 50% with rhinovirus A1B [3] and 15.9% in the series with rhinovirus B14 [7]. In addition, the selectivity ratio in series [4] turned out to be 43. Moreover, the MNTC at 72 h in series [1] stood at 25 µM. The CC50 at 72 h in series [5] came out at 150 µM.

With `Clc1ccc(C2CCc3cc(Cl)ccc3O2)cc1` (stereo unspecified), the MNTC at 72 h in series [1] was determined as 25 µM.

For `O[C@H]1c2cc(Cl)ccc2OC[C@H]1Cc1ccc(Cl)cc1` (relative stereo), the MNTC at 72 h in series [1] worked out at 25 µM.

As to `Clc1ccc2c(c1)C/C(=C/c1ccccc1)CO2`, the MNTC at 72 h in series [1] is 25 µM.

With `O[C@H]1c2ccccc2OC[C@H]1Cc1ccc(Cl)cc1` (relative stereo), in series [1], the MNTC at 72 h worked out at 12.5 µM.

Take `Clc1ccc2c(c1)CC(Cc1ccccc1)CO2` (stereo unspecified): in series [1], the MNTC at 72 h is 25 µM.

Consider `C1=C(Cc2ccccc2)COc2ccccc21`, for which, in series [1], the MNTC at 72 h is 25 µM.
